Measured values of several laboratories.
Protocols differ between the studies behind these lines.
rep main protease: Replicase polyprotein 1ab, main protease (rep, Severe acute respiratory syndrome coronavirus 2, UniProt P0DTD1)
ADRA1A: Alpha-1A adrenergic receptor (ADRA1A, Homo sapiens, UniProt P35348)
MAL12: Alpha-glucosidase MAL12 (MAL12, Saccharomyces cerevisiae S288c, UniProt P53341)
HRH2: Histamine H2 receptor (HRH2, Homo sapiens, UniProt P25021)

| Structure (SMILES) | target | read-out | mode | technique | tested at | endpoint | value |
| --- | --- | --- | --- | --- | --- | --- | --- |
| COc1cc(O)c2c(=O)c(OC)c(-c3ccc(OC)c(OC)c3)oc2c1 | rep main protease | enzyme activity | inhibitor | – | 10 µM | inhibition | 5.84% |
| COc1cc2c(cc1OC)-c1c(OC)c(OC)cc3c1[C@H](C2)N(C)CC3 (racemic) | ADRA1A | ligand displacement | – | radioligand | 10 µM | inhibition | 69% |
| [2H]c1c([2H])c([C@]2([2H])CCCN2C(=O)C(C)(C)Oc2ccc3cn[nH]c3c2)c([2H])c([2H])c1C([2H])([2H])[2H] | Homeodomain-interacting protein kinase 4 (HIPK4, Homo sapiens, UniProt Q8NE63) | binding | – | competition with immobilised ligand | 1 µM | remaining binding | 59% |
| CN1C(=O)/C(=N\Nc2ncc(-c3cc4ccccc4oc3=O)s2)c2cc(Cl)ccc21 | MAL12 | enzyme activity | inhibitor | absorbance | 100 µM | inhibition | 48.3% |
| CC(C)CC(=O)OC[C@H]1O[C@@](C#N)(c2ccc3c(N)ncnn23)[C@H](O)[C@@H]1O | ADRA1A | cell-free assay | – | – | 20 µM | inhibition | 3% |
| C[C@H]1O[C@H](O[C@H]2[C@H](O)[C@@H](O)[C@@H](O[C@H]3[C@H](O)[C@@H](O)C(O)O[C@@H]3CO)O[C@@H]2CO)[C@H](O)[C@@H](O)[C@@H]1N[C@H]1C=C(CO)[C@@H](O)[C@H](O)[C@H]1O (some centres unmarked) | MAL12 | enzyme activity | inhibitor | absorbance | 774.5 µM | inhibition | 63.9% |
| CN1CCC[C@H]1c1cccnc1 | HRH2 | ligand displacement | – | – | 50 µM | inhibition | 3.47% |
| O=c1c(O)c(-c2ccc(O)cc2)oc2c(O)c(O)cc(O)c12 | rep main protease | enzyme activity | inhibitor | – | – | kinact/KI | 20.3 M⁻¹ s⁻¹ |
| CN1C(=S)N(c2ccccc2)C(=O)/C1=C1/C(=O)N(C)c2ccc(Cl)cc21 | MAL12 | enzyme activity | inhibitor | absorbance | 200 µM | inhibition | 54.2% |
| COc1cc(O)c2c(=O)c(OC)c(-c3ccccc3)oc2c1 | rep main protease | enzyme activity | inhibitor | – | 10 µM | inhibition | 3.04% |
| O=C(O[C@@H]1Cc2c(O)cc(O)cc2O[C@@H]1c1ccc(O)c(O)c1)c1cc(O)c(O)c(O)c1 | rep main protease | enzyme activity | inhibitor | – | – | kinact | 1.83e-05 s⁻¹ |
| COc1ccc(-c2cc(=O)c3c(O)cc(OC)cc3o2)cc1 | rep main protease | enzyme activity | inhibitor | – | 100 µM | inhibition | 10.6% |
| O=C(O)c1cc(O)c(O)c(O)c1 | rep main protease | enzyme activity | inhibitor | – | – | kinact/KI | 205 M⁻¹ s⁻¹ |
| COc1cc(O)c2c(=O)cc(-c3ccccc3)oc2c1 | rep main protease | enzyme activity | inhibitor | – | 10 µM | inhibition | 2.12% |
| CCc1ccc(N2C(=O)/C(=C3/C(=O)N(C)c4ccc(Cl)cc43)NC2=S)cc1 | MAL12 | enzyme activity | inhibitor | absorbance | 25 µM | inhibition | 14.6% |
| COc1cc2c3c(c1OC)-c1c(cccc1OC)CC3N(C)CC2 (racemic) | ADRA1A | ligand displacement | – | radioligand | 10 µM | inhibition | 65% |
| c1cncc([C@@H]2CCCN2)c1 | HRH2 | ligand displacement | – | – | 50 µM | inhibition | -6.37% |
